In the EternaBench riboswitch data:

How the values were obtained:
MS2 coat protein [1] = experiment: apparent Kd, MS2 coat protein; higher = weaker binding; RNA-MaP array
Procedure, shortened: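 With or without input ligand, designed RNAs transcribed on an Illumina sequencing chip from sequenced DNA templates were incubated at room temperature with fluorescently labeled MS2 coat protein at 1.5 nM to 3 μM. The buffer was Tris-HCl pH 7.5 with KCl, MgCl2, BSA, DTT, tRNA and Tween20, and incubation ran 0.8–1.5 h at the lowest and 10–20 min at the highest concentrations. Apparent Kd is reported as the median of fits to binding curves from individual clusters. Designs measured on fewer than 10 clusters are not included.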

MS2 coat protein [2] = experiment: apparent Kd, MS2 coat protein; higher = weaker binding; RNA-MaP array; FMN 200 µM where present
Procedure, shortened: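 Designs were transcribed by stalled E. coli RNA polymerase on Illumina sequencing-chip clusters. They were titrated with SNAP-549-labelled MS2 coat protein from 0.7 or 1.5 nM, doubling to 3 µM, in 100 mM Tris-HCl pH 7.5, 80 mM KCl, 4 mM MgCl2, BSA, DTT, yeast tRNA and Tween-20, without and then with constant ligand. The apparent Kd is the median of filtered per-cluster fits after normalisation of green signal to red-channel RNA signal and control-cluster median Fmax.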

[3] = designed as: OFF switch for flavin mononucleotide, no ligand
[4] = ligand present: flavin mononucleotide, designed as: OFF switch for flavin mononucleotide
[5] = designed as: ON switch for flavin mononucleotide, no ligand
[6] = ligand present: flavin mononucleotide, designed as: ON switch for flavin mononucleotide

UUGUCCCGAGGAUAUGAGAGGGAGUACAUGAGGAUCACCCAUGUCAUGAAUCUUCAUAUCUCAGAAGGCGGUUGAU
apparent Kd (MS2 coat protein [1]; [3]): 4.85 nM | apparent Kd (MS2 coat protein [1]; [4]): 6.24 nM

CAGUUACAUGAGGAUCACCCAUGUUUUUAACGCAGAGGAUAUCCGGUGGUUAAUGGCUCAGGAGAAGGCUGUGGUC
apparent Kd (MS2 coat protein [1]; [5]): 16.3 nM | apparent Kd (MS2 coat protein [1]; [6]): 9.37 nM

AAGGUGCACGCUCAGGAUAUAUUCCAGGUUACAUGAGGAUCACCCAUGUAGGGUUGAAGAAGGACAUAGAAGGGAGCCUACUUGGC
apparent Kd (MS2 coat protein [1]; [5]): 32.6 nM | apparent Kd (MS2 coat protein [1]; [6]): 21.6 nM

AUGCCACUUAAGAAGGCGGCGUGAUGCUUAGCGUUGAGACAUGAGGAUCACCCAUGUGACGUACCCGAGGAUAUUAAUGGAAUC
apparent Kd (MS2 coat protein [1]; [5]): 17 nM | apparent Kd (MS2 coat protein [1]; [6]): 11.7 nM

CGUGGCAAUCAAGGAUAUCACUUCUAGAUACCGUGAGAAGGUGAGCGUCUCUGCAAAGAGCGGGACAUGAGGAUCACCCAUGUA
apparent Kd (MS2 coat protein [1]; [5]): 255 nM | apparent Kd (MS2 coat protein [1]; [6]): 162 nM

UUACAGUCAGGAUAUUGAGUCACCCACAUGAGGAUCACCCAUGUACCUCGAAAACUGGAGCAAGAAGGGACUGCUG
apparent Kd (MS2 coat protein [1]; [3]): 18.9 nM | apparent Kd (MS2 coat protein [1]; [4]): 26.4 nM

GAACUGUGAGGAUAUACAUGAGGAUCACCCAUGUUUGUGUUGGCACGCACUCGGGCAAGUAGAAGGCACAGAUG
apparent Kd (MS2 coat protein [1]; [3]): 44 nM | apparent Kd (MS2 coat protein [1]; [4]): 73.7 nM

CCACGCUCAGUUAGGAUAUGAUCCAUUACCAGUGAUCAGAAGGAACAUGAGGAUCACCCAUGUACAGUACGAGA
apparent Kd (MS2 coat protein [1]; [3]): 9.62 nM | apparent Kd (MS2 coat protein [1]; [4]): 14.2 nM

ACUACGCUAGGAUAUACGAGGAGUGCAUGGAAGCGUUUGACACAUGAGGAUCACCCAUGUAGAAGGAGCUGCAA
apparent Kd (MS2 coat protein [1]; [3]): 7.75 nM | apparent Kd (MS2 coat protein [1]; [4]): 16.1 nM

CUUGGCGCUCAGAAGGCCGUCCAUGCACGCGCUAGGACAUGAGGAUCACCCAUGUAUCUAUGGACGGAGGAUAUGAUUCUCUCG
apparent Kd (MS2 coat protein [1]; [5]): 20.4 nM | apparent Kd (MS2 coat protein [1]; [6]): 8.75 nM

AAGCUACAUGAGGAUCACCCAUGUCUCACGUCACUAGGAUAUCUGAAGGUGACGAAGUUCAGAGAAGGAGUGCAUC
apparent Kd (MS2 coat protein [1]; [5]): 97.2 nM | apparent Kd (MS2 coat protein [1]; [6]): 83.2 nM

GGUUCGCAUGUAGGAUAUCGCAAUAUAAACAUGAGGAUCACCCAUGUAACAAUGUAAACGGACAACGAGAAGGACAUCAACUCC
apparent Kd (MS2 coat protein [1]; [5]): 44.6 nM | apparent Kd (MS2 coat protein [1]; [6]): 22.8 nM

UAUUAGUGAGGAUAUGAGUCGUAGAACAAUAGUACUACGUCUCAGAAGGUACAUGAGGAUCACCCAUGUUUCUC
apparent Kd (MS2 coat protein [2]; [3]): 20 nM | apparent Kd (MS2 coat protein [2]; [4]): 23.8 nM

AUGCUAUUAGGAUAUACAUGAGGAUCACCCAUGUCGCUCGAUCGACGGCUAAGACUAUGUAGAAGGGAUUACGU
apparent Kd (MS2 coat protein [2]; [3]): 95.7 nM | apparent Kd (MS2 coat protein [2]; [4]): 94.4 nM

CCUCGACAUGAGGAUCACCCAUGUCAGGAUAUUGUGUCUCGGGUUUUUUACCGAUAGGCAAGAAGGGAUGUGUG
apparent Kd (MS2 coat protein [2]; [3]): 23.4 nM | apparent Kd (MS2 coat protein [2]; [4]): 31 nM

UUUUUUUACUAGGAUAUCAGAGUCGAAAGACUCUGAGAAGGAGUAACAUGAGGAUCACCCAUGUGUCCUUUUUU
apparent Kd (MS2 coat protein [2]; [3]): 20.1 nM | apparent Kd (MS2 coat protein [2]; [4]): 49.3 nM

ACGGCCUUACAUGAGGAUCACCCAUGUGAGUAUGGAGUUACACAGGAUAUCCGCGUGGCAGGCAAGGAGAAGGGUGUAUUAGGA
apparent Kd (MS2 coat protein [2]; [5]): 70 nM | apparent Kd (MS2 coat protein [2]; [6]): 21.9 nM

UUAUAUAAUGUGAGGAUAUGCUGGUCCUUGGAUCAGCAGAAGGCACAUGAGGAUCACCCAUGUAGUAAAUUUUA
apparent Kd (MS2 coat protein [2]; [3]): 19 nM | apparent Kd (MS2 coat protein [2]; [4]): 24.4 nM

GCUGUCGCAUGAGGAUAUGGUCAGCUUUGCUGACCAGAAGGCAUGUCAAUAGACAUGAGGAUCACCCAUGUGGUUAGGGCGGCU
apparent Kd (MS2 coat protein [2]; [5]): 1030 nM | apparent Kd (MS2 coat protein [2]; [6]): 93.5 nM

UAUACUAGAUAGGAUAUACUAUAUAUAUUAUUCGUAGAAGGAUCUACAUGAGGAUCACCCAUGUUAACAGCAGU
apparent Kd (MS2 coat protein [2]; [3]): 47.6 nM | apparent Kd (MS2 coat protein [2]; [4]): 37 nM

CUUACGCGAGGAUAUACAUGAGGAUCACCCAUGUAACGGUGUGUAAUAUAUAUUGCGUGUAGAAGGUGUGUGGG
apparent Kd (MS2 coat protein [2]; [3]): 87 nM | apparent Kd (MS2 coat protein [2]; [4]): 101 nM

UCCUUGUCCUGAGGAUAUCCGCGGUUCCCAAAAGGAGAAGGCAGGACAUGAGGAUCACCCAUGUACCCAGAAAACGUGCAGAGU
apparent Kd (MS2 coat protein [2]; [3]): 36.8 nM | apparent Kd (MS2 coat protein [2]; [4]): 313 nM

GCUGCGCGAGGAUAUGCGGUUCGCGCGGUGGCCCGUGGCGGACAUGAGGAUCACCCAUGUAGAAGGCGUGCGGG
apparent Kd (MS2 coat protein [2]; [3]): 11.1 nM | apparent Kd (MS2 coat protein [2]; [4]): 12.1 nM

GCUGUCGCGUGAGGAUAUGGUCGGCUGUGCUGACCAGAAGGCAUGUCGAUAGACAUGAGGAUCACCCAUGUGGUUAGGGCGGCU
apparent Kd (MS2 coat protein [2]; [5]): 790 nM | apparent Kd (MS2 coat protein [2]; [6]): 313 nM

CUGCGACGGUGCACAAGUGGACGGAGAAGGCAGACAUGAGGAUCACCCAUGUGAGCCUGCUAUUCUGAGGAUAUCCGUUCACAC
apparent Kd (MS2 coat protein [2]; [3]): 36 nM | apparent Kd (MS2 coat protein [2]; [4]): 213 nM

UUAUUAUAUGUAGGAUAUGCAUAUUAUUAUUAUGCAGAAGGACAUGAGGAUCACCCAUGUAUAUUAUUAUUGUAUAUUAUAUAU
apparent Kd (MS2 coat protein [2]; [3]): 28.4 nM | apparent Kd (MS2 coat protein [2]; [4]): 46.1 nM
